ChEMBL document CHEMBL1139437, “Design, synthesis, and preliminary pharmacological evaluation of 4-aminopiperidine derivatives as N-type calcium channel blockers active on pain and neuropathic pain” (J Med Chem, 2004)

Assays:
[1] = system: Mus musculus; test: Analgesic activity was evaluated in mouse hotplate test; expressed as licking latency after 15 min of treatment at a dose of 40 ug intracerebroventricularly; assay type: functional
In short: (§1)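 Male Swiss albino mice (23-30 g); icv injection of 5 μL (saline or H2O/DMSO 2:1) under brief anaesthesia. Paw-licking latency (s) on hot plate read before injection and every 15 min up to 60 min. Mice with pretest latency below 12 or over 18 s excluded; cutoff 45 s. Statistics against saline- or vehicle-treated controls.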

[2] = system: Mus musculus; test: Analgesic activity was evaluated in mouse hotplate test; expressed as licking latency after 30 min of treatment at a dose of 40 ug intracerebroventricularly; assay type: functional; in short: as §1
[3] = species on record: Mus musculus; test: Percentage analgesic efficacy when compared to morphine; assay type: functional; design: concentration or dose not given beside the values
In short: (§2)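 Male Swiss albino mice, hot-plate test, paw-licking latency; pretest 12–18 s required, cutoff 45 s. Icv injection of 5 μL under brief anaesthesia, in saline or H2O/DMSO 2:1, at maximal soluble dose. Latency read before and every 15 min after dosing. Efficacy = (peak latency − pretest) as % of the same value for morphine 10 μg/mouse icv; non-significant effects scored 0.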

[4] = system: Mus musculus; test: Analgesic activity was evaluated in mouse hotplate test; expressed as licking latency after 45 min of treatment at a dose of 40 ug intracerebroventricularly; assay type: functional; in short: as §1
[5] = system: Rattus norvegicus; test: Antihyperalgesic activity was evaluated in rat (dx) paw pressure test after 30 min at a dose of 40 ug intracerebroventricularly
[6] = system: Rattus norvegicus; test: Antihyperalgesic activity was evaluated in rat (dx) paw pressure test after 45 min at a dose of 40 ug intracerebroventricularly
[7] = system: Rattus norvegicus; test: Antihyperalgesic activity was evaluated in rat (dx) paw pressure test after 60 min at a dose of 40 ug intracerebroventricularly
[8] = system: Rattus norvegicus; test: Antihyperalgesic activity was evaluated in rat (sn) paw pressure test after 30 min at a dose of 40 ug intracerebroventricularly
[9] = system: Rattus norvegicus; test: Antihyperalgesic activity was evaluated in rat (sn) paw pressure test after 45 min at a dose of 40 ug intracerebroventricularly
[10] = system: Rattus norvegicus; test: Antihyperalgesic activity was evaluated in rat (sn) paw pressure test after 60 min at a dose of 40 ug intracerebroventricularly
[11] = biological target: Voltage-dependent N-type calcium channel subunit alpha-1B (Rattus norvegicus) (UniProt Q02294); test: In vitro antagonism of N-type calcium channels expressed in PC12 cells was determined as the increase in intracellular calcium influx
[12] = system: Mus musculus; test: (§3) Analgesic activity was evaluated in mouse hotplate test; expressed as licking latency after 15 min of treatment at a dose of 10 ug intracerebroventricularly; assay type: functional
In short: (§4)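 Male Swiss albino mice (23-30 g); icv injection under brief anaesthesia, 5 μL into the lateral ventricle, in saline or H2O/DMSO (2:1). Hot plate: latency to licking of fore or hind paws timed with a stopwatch before injection and every 15 min up to 60 min. Pretest scores below 12 or over 18 s rejected; cutoff 45 s.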

[13] = system: Mus musculus; test: (§5) Analgesic activity was evaluated in mouse hotplate test; expressed as licking latency after 30 min of treatment at a dose of 10 ug intracerebroventricularly; assay type: functional; in short: as §4
[14] = system: Mus musculus; test: (§6) Analgesic activity was evaluated in mouse hotplate test; expressed as licking latency after 45 min of treatment at a dose of 10 ug intracerebroventricularly; assay type: functional; in short: as §4
[15] = system: Mus musculus; test: Percentage analgesic efficacy when compared to morphine at 10 ug intracerebroventricularly; assay type: functional; in short: as §2
[16] = system: Mus musculus; test: Percentage analgesic efficacy when compared to morphine at 50 ug intracerebroventricularly; assay type: functional; in short: as §2
[17] = system: Mus musculus; test: as §5; assay type: functional; in short: as §1; remark: listed apart in the source
[18] = system: Mus musculus; test: Analgesic activity was evaluated in mouse hotplate test; expressed as licking latency after 30 min of treatment at a dose of 25 ug intracerebroventricularly; assay type: functional; in short: as §1
[19] = system: Mus musculus; test: Analgesic activity was evaluated in mouse hotplate test; expressed as licking latency after 15 min of treatment at a dose of 25 ug intracerebroventricularly; assay type: functional; in short: as §1
[20] = system: Mus musculus; test: as §6; assay type: functional; in short: as §1; remark: listed apart in the source
[21] = system: Mus musculus; test: Analgesic activity was evaluated in mouse hotplate test; expressed as licking latency after 45 min of treatment at a dose of 25 ug intracerebroventricularly; assay type: functional; in short: as §1
[22] = system: Mus musculus; test: Analgesic activity was evaluated in mouse hotplate test; expressed as licking latency before treatment at a dose of 10 ug intracerebroventricularly; assay type: functional; in short: as §1
[23] = system: Mus musculus; test: Analgesic activity was evaluated in mouse hotplate test; expressed as licking latency before treatment at a dose of 25 ug intracerebroventricularly; assay type: functional; in short: as §1
[24] = system: Mus musculus; test: Analgesic activity was evaluated in mouse hotplate test; expressed as licking latency after 15 min of treatment at a dose of 50 ug intracerebroventricularly; assay type: functional; in short: as §1
[25] = system: Mus musculus; test: as §3; assay type: functional; in short: as §1; remark: listed apart in the source
[26] = system: Mus musculus; test: Analgesic activity was evaluated in mouse hotplate test; expressed as licking latency after 30 min of treatment at a dose of 50 ug intracerebroventricularly; assay type: functional; in short: as §1
[27] = system: Mus musculus; test: Analgesic activity was evaluated in mouse hotplate test; expressed as licking latency after 45 min of treatment at a dose of 50 ug intracerebroventricularly; assay type: functional; in short: as §1
[28] = system: Rattus norvegicus; test: Antihyperalgesic activity was evaluated in rat (dx) paw pressure test after 30 min at a dose of 50 ug intracerebroventricularly
[29] = system: Rattus norvegicus; test: Antihyperalgesic activity was evaluated in rat (dx) paw pressure test after 45 min at a dose of 50 ug intracerebroventricularly
[30] = system: Rattus norvegicus; test: Antihyperalgesic activity was evaluated in rat (dx) paw pressure test after 60 min at a dose of 50 ug intracerebroventricularly
[31] = system: Rattus norvegicus; test: Antihyperalgesic activity was evaluated in rat (sn) paw pressure test after 30 min at a dose of 50 ug intracerebroventricularly
[32] = system: Rattus norvegicus; test: Antihyperalgesic activity was evaluated in rat (sn) paw pressure test after 45 min at a dose of 50 ug intracerebroventricularly
[33] = system: Rattus norvegicus; test: Antihyperalgesic activity was evaluated in rat (sn) paw pressure test after 60 min at a dose of 50 ug intracerebroventricularly
[34] = biological target: Voltage-dependent N-type calcium channel subunit alpha-1B (Rattus norvegicus) (UniProt Q02294); test: In vitro antagonism of N-type calcium channels expressed in PC12 cells was determined as the increase in intracellular calcium influx in the presence of 10 uM nifedipine

Chain of Voltage-dependent N-type calcium channel subunit alpha-1B (Rattus norvegicus) (Q02294 whole entry, looked up): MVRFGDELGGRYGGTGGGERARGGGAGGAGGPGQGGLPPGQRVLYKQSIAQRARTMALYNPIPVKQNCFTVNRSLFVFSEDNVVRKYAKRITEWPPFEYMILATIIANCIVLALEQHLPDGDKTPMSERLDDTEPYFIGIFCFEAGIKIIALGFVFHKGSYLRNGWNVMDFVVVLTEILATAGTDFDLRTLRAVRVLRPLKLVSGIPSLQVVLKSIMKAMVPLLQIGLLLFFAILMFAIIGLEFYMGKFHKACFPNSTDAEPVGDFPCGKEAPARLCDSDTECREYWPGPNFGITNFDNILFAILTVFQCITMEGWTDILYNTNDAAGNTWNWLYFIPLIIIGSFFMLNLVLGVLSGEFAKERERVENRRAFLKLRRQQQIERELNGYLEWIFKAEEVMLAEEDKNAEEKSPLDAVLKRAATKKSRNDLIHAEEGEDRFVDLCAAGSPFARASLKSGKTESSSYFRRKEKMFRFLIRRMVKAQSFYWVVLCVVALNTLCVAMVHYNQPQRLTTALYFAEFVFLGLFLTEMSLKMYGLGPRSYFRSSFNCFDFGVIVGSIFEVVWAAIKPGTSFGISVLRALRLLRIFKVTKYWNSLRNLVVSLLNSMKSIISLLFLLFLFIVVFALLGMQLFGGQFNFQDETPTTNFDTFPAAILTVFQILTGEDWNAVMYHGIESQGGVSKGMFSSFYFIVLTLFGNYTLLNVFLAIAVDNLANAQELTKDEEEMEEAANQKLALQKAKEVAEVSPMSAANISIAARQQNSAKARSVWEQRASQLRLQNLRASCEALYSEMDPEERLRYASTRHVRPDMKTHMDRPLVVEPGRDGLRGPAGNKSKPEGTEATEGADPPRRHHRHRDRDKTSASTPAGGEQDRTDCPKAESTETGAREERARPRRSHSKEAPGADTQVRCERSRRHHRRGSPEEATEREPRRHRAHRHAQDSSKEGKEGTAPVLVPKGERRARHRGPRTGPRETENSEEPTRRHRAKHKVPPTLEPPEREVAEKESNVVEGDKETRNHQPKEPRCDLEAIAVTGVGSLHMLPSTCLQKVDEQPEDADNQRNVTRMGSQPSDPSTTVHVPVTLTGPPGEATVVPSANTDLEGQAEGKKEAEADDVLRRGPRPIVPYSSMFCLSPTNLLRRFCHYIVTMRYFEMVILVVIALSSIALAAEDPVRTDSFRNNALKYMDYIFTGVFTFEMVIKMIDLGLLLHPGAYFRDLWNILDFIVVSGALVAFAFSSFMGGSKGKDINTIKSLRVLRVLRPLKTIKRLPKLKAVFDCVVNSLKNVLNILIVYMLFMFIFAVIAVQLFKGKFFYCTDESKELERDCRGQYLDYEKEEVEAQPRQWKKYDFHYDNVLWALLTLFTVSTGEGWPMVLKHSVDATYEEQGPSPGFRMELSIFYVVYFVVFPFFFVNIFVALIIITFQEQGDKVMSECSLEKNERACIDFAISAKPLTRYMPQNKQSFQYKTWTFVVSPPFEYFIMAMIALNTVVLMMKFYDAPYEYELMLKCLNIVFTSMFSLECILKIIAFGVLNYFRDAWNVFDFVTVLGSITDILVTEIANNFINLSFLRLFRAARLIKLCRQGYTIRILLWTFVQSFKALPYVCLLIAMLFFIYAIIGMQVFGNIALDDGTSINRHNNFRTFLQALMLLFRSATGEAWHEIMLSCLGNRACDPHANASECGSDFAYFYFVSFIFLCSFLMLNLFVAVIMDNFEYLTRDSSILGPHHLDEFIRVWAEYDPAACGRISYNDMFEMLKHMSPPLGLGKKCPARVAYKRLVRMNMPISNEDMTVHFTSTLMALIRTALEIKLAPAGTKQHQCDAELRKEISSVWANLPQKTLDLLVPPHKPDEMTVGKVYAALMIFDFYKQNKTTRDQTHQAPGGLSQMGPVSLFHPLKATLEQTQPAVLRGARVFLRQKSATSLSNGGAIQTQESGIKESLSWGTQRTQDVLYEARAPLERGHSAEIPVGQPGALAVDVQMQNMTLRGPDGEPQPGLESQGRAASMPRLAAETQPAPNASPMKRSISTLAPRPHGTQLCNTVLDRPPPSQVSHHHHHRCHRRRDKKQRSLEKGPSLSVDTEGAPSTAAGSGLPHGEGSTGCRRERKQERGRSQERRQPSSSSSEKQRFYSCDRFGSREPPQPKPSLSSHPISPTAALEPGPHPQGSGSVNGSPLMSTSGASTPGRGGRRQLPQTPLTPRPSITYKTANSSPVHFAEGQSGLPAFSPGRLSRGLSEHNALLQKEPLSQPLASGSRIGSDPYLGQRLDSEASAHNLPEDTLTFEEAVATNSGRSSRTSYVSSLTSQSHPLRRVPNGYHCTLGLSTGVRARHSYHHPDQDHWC

CNC(CC(C)C)C(=O)NC1CCN(C(=O)CCC(c2ccc(F)cc2)c2ccc(F)cc2)CC1.Cl (centres undefined)
Latency [1]: 21.5 s | Latency [2]: 20.7 s | Efficacy [3]: 56% | Latency [4]: 15.5 s | Activity [5]: 28.1 g | Activity [6]: 33.4 g | Activity [7]: 30.1 g | Activity [8]: 55.7 g | Activity [9]: 61.3 g | Activity [10]: 66.4 g | IC50 [11]: 3000 nM

CN1CC[C@]23c4c5ccc(O)c4O[C@H]2[C@@H](O)C=C[C@H]3[C@H]1C5 [MORPHINE]
Latency [12]: 28.6 s | Latency [13]: 27.7 s | Latency [14]: 22.4 s

Cl.NC1CCN(C(=O)CCC(c2ccc(F)cc2)c2ccc(F)cc2)CC1
Efficacy [15]: 0% | Efficacy [16]: 147% | Activity [17]: 16.1 s | Activity [18]: 23.9 s | Activity [19]: 24.6 s | Activity [20]: 16.4 s | Activity [21]: 20.5 s | Activity [22]: 14.3 s | Activity [23]: 13.9 s | Activity [24]: 34.1 s | Activity [25]: 15.7 s | Activity [26]: 31.7 s | Activity [27]: 29.5 s | Activity [28]: 55.1 g | Activity [29]: 54.8 g | Activity [30]: 59.3 g | Activity [31]: 62.3 g | Activity [32]: 55.6 g | Activity [33]: 54.7 g | IC50 [34]: 2400 nM
